Results reported in ChEMBL document CHEMBL1138117, “Hybrid antibacterials. DNA polymerase-topoisomerase inhibitors” (J Med Chem, 2006).
Values after ≈ are worked out from the molar mass of the structure shown.

Assays:
[1] = system: DNA gyrase (Bacillus subtilis); test: Inhibition of Bacillus subtilis gyrase activity
Enterococcus faecium [2] = test: Antibacterial activity against Vancomycin resistant Enterococcus faecium VRE 700802; assay type: functional
Mus musculus [3] = test: Effect on survival of mice after ip infection with Vancomycin resistant Enterococcus faecium VRE 700802 at 50 mg/kg twice at 15 and 195 min post injection; assay type: functional, Swiss Webster; conditions: route intraperitoneal
Mus musculus [4] = test: Effect on survival of mice after ip infection with Vancomycin resistant Enterococcus faecium VRE 700802 at 100 mg/kg, 15 min post injection; assay type: functional, Swiss Webster; conditions: route intraperitoneal
Method in brief: (§1)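 Male Swiss-Webster mice were infected ip with the organism grown in brain-heart infusion broth at 37 °C to log phase and washed. It was given in 0.5 mL broth with 5% mucin; CFU were estimated from OD600. Groups of 5 or 10 received iv tail-vein doses in DCP vehicle at 5 mL/kg. Survivors were counted at 72 h.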

Mus musculus [5] = test: Effect on survival of mice after ip infection with Vancomycin resistant Enterococcus faecium VRE 700802 at 50 mg/kg twice at 15 and 135 min post injection; assay type: functional, Swiss Webster
Method in brief: as §1

Enterococcus faecalis = test: Antibacterial activity against Enterococcus faecalis 29212; assay type: functional
Escherichia coli = test: Antibacterial activity against Escherichia coli J53; assay type: functional
Mus musculus [6] = test: Effect on survival of mice infected with methicillin resistant Staphylococcus aureus 1094 at 25 mg/kg twice at 15 and 135 min post injection; assay type: functional, Swiss Webster
Method in brief: (§2)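 Male Swiss-Webster mice were infected ip with 1×10⁷ CFU of log-phase MRSA 1094, grown in brain-heart infusion broth and given in 0.5 mL broth with 5% mucin. Doses in DCP vehicle were given iv by tail vein at 5 mL/kg. Survivors per treated group were counted at 72 h post-infection.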

Mus musculus [7] = test: Effect on survival of mice infected with methicillin resistant Staphylococcus aureus 1094 at 50 mg/kg twice at 15 and 135 min post injection; assay type: functional, Swiss Webster
Method in brief: as §2

Mus musculus [8] = test: Effect on survival of mice after ip infection with Vancomycin resistant Enterococcus faecium VRE 700802 at 75 mg/kg twice at 15 and 135 min post injection; assay type: functional, Swiss Webster; conditions: route intraperitoneal
Mus musculus [9] = test: Effect on survival of mice infected with Enterococcus faecalis 29212 at 25 mg/kg, 15 min post injection; assay type: functional, Swiss Webster
Method in brief: as §1

Mus musculus [10] = test: Effect on survival of mice infected with Enterococcus faecalis 29212 at 25 mg/kg twice at 15 and 135 min post injection; assay type: functional, Swiss Webster
Method in brief: as §1

Staphylococcus aureus [11] = test: Antibacterial activity against methicillin resistant Staphylococcus aureus MRSA 1094; assay type: functional
Mus musculus [12] = test: Effect on survival of mice infected with methicillin resistant Staphylococcus aureus 1094 at 75 mg/kg twice at 15 and 135 min post injection; assay type: functional, Swiss Webster
Method in brief: as §2

Mus musculus [13] = test: Effect on survival of mice infected with Enterococcus faecalis 29212 at 75 mg/kg, 15 min post injection; assay type: functional, Swiss Webster
Method in brief: as §1

Mus musculus [14] = test: Effect on survival of mice infected with Enterococcus faecalis 29212 at 50 mg/kg twice at 15 and 135 min post injection; assay type: functional, Swiss Webster
Method in brief: as §1

Mus musculus [15] = test: Effect on survival of mice after ip infection with Vancomycin resistant Enterococcus faecium VRE 700802 at 75 mg/kg twice at 15 and 195 min post injection; assay type: functional, Swiss Webster; conditions: route intraperitoneal
Method in brief: as §1

Mus musculus [16] = test: Effect on survival of mice infected with Enterococcus faecalis 29212 at 50 mg/kg, 15 min post injection; assay type: functional, Swiss Webster
Method in brief: as §1

Mus musculus [17] = test: Effect on survival of mice after ip infection with Staphylococcus aureus Smith; assay type: functional
Method in brief: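 Male Swiss-Webster mice (20–24 g) were given 10⁸ CFU of log-phase S. aureus Smith ip, grown in LB at 37 °C and washed in cold broth. A single iv tail-vein dose was given in DCP vehicle (10% DMA, 10% Cremophor EL in PBS, pH 9.5; 5 mL/kg) 15 min post-infection. Survival was scored at 72 h and ED50 derived.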

Enterococcus faecium [18] = test: Antibacterial activity against Enterococcus faecium 19434; assay type: functional
[19] = target: DNA polymerase III PolC-type (Bacillus subtilis (strain 168), UniProt P13267); test: Binding affinity to Bacillus subtilis DNA polymerase3C; conditions: read-out: Ki
Chain of DNA polymerase III PolC-type (P13267 whole entry, the tested form may be a part): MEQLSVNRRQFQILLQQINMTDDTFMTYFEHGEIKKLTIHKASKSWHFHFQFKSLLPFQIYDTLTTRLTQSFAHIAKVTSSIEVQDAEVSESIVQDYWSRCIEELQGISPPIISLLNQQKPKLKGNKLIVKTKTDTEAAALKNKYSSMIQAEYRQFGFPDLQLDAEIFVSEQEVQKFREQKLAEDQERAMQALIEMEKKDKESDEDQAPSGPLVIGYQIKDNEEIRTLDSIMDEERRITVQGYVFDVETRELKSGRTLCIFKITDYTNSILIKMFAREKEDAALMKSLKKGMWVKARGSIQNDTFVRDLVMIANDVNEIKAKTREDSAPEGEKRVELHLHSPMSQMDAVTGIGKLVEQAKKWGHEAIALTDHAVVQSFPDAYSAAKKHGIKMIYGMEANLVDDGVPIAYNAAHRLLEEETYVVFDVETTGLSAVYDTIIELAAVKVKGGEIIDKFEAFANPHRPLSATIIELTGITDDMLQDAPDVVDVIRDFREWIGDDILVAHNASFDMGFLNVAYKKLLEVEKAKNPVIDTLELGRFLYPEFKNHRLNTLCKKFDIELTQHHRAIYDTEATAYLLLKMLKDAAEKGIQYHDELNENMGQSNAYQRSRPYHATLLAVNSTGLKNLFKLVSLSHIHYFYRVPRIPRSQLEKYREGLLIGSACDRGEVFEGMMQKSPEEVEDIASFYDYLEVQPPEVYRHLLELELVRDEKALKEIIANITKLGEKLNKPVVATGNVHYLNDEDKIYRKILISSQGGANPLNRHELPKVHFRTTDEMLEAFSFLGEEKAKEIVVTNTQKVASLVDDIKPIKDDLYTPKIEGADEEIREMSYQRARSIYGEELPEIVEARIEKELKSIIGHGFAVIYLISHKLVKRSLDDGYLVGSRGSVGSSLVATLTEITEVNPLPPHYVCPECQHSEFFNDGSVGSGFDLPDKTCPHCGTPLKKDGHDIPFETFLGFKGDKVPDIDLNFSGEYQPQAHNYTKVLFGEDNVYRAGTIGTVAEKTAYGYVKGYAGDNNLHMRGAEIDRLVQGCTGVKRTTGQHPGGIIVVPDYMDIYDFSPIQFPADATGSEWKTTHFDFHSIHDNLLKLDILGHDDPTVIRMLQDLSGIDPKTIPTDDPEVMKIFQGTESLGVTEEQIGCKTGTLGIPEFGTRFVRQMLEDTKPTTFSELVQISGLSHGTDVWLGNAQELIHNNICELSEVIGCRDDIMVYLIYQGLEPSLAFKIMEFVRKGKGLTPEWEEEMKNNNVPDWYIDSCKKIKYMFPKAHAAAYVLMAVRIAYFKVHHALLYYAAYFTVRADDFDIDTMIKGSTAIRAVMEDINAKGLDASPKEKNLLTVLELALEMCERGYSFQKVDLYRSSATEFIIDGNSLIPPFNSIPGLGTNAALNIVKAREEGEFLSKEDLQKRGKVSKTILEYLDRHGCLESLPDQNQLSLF
Method in brief: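 Homogeneous recombinant B. subtilis pol IIIC was assayed in 96-well format on activated calf thymus DNA. Apparent Ki values were determined in a truncated assay lacking the competitor dGTP.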

Staphylococcus aureus [20] = test: Antibacterial activity against Staphylococcus aureus 25293; assay type: functional
[21] = Tmax in mice at 100 mg/kg, iv; assay type: ADME, organism-based; design: dose 100 mg/kg, route intravenous; conditions: Swiss Webster, mouse, in vivo
Method in brief: (§3)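 Male Swiss-Webster mice (20–24 g) got a single 100 mg/kg iv tail-vein bolus at 5 mL/kg in DCP vehicle (10% N,N-dimethylacetamide, 10% Cremophor EL in PBS, pH 9.5). Blood was taken from groups of 3 at various times. Plasma was quantified by C18 HPLC with MeCN:H₂O:NEt₃:AcOH (25:74.7:0.2:0.1), 1 mL/min, detection at 282 nm, against a spiked-plasma standard curve linear over 1–40 μg/mL.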

[22] = Plasma concentration after 6 hrs in mice administered with 100 mg/kg, iv; assay type: ADME, organism-based; design: dose 100 mg/kg, route intravenous; conditions: Swiss Webster, mouse
Method in brief: as §3

[23] = Cmax in mice at 100 mg/kg, iv; assay type: ADME, organism-based; design: dose 100 mg/kg, route intravenous; conditions: Swiss Webster, mouse, in vivo
Method in brief: as §3

[24] = target: DNA topoisomerase IV (Bacillus subtilis); test: Inhibition of Bacillus subtilis topoisomerase IV activity

Compound	IC50 [1] [µg/mL]	MIC (Enterococcus faecium [2]) [µg/mL]	MIC (Enterococcus faecalis) [µg/mL]	MIC (Escherichia coli) [µg/mL]	MIC (Staphylococcus aureus [11]) [µg/mL]	ED50 (Mus musculus [17]) [mg/kg]	MIC (Enterococcus faecium [18]) [µg/mL]	Ki [19] [nM]	further results
CCc1cc(Nc2cc(=O)n(CCCCN3CCN(c4c(F)cc5c(=O)c(C(=O)O)cn(C6CC6)c5c4F)CC3C)c(=O)[nH]2)ccc1C (configuration not stated)	21.7 (≈ 32.7 µM)	0.625 (≈ 0.943 µM)	1.25 (≈ 1.89 µM)	5 (≈ 7.54 µM)	1.25 (≈ 1.89 µM)	15	1.25 (≈ 1.89 µM)	–	Activity (Mus musculus [3]): 0%; Activity (Mus musculus [4]): 10%; Activity (Mus musculus [5]): 10%; Activity (Mus musculus [6]): 5%; Activity (Mus musculus [7]): 0%; Activity (Mus musculus [8]): 0%; Activity (Mus musculus [9]): 13%; Activity (Mus musculus [10]): 40%; Activity (Mus musculus [12]): 55%; Activity (Mus musculus [13]): 80%; Activity (Mus musculus [14]): 80%; Activity (Mus musculus [15]): 45%; Activity (Mus musculus [16]): 40%
CCc1cc(Nc2cc(=O)n(CCCCN3CCN(c4c(F)cc5c(=O)c(C(=O)O)cn(C6CC6)c5c4F)C[C@H]3C)c(=O)[nH]2)ccc1C	11.7 (≈ 17.7 µM)	1.25 (≈ 1.89 µM)	1.25 (≈ 1.89 µM)	5 (≈ 7.54 µM)	1.25 (≈ 1.89 µM)	20	2.5 (≈ 3.77 µM)	7	–
CCc1cc(Nc2cc(=O)n(CCCCN3CCN(c4c(F)cc5c(=O)c(C(=O)O)cn(C6CC6)c5c4F)C[C@@H]3C)c(=O)[nH]2)ccc1C	9.2 (≈ 13.9 µM)	0.625 (≈ 0.943 µM)	1.25 (≈ 1.89 µM)	20 (≈ 30.2 µM)	–	15	1.25 (≈ 1.89 µM)	4	MIC (Staphylococcus aureus [20]): 0.625 µg/mL (≈ 0.943 µM)
CCc1cc(Nc2cc(=O)n(CCCCN3CCN(c4cc5c(cc4F)c(=O)c(C(=O)O)cn5C4CC4)CC3)c(=O)[nH]2)ccc1C	28.4 (≈ 45 µM)	0.625 (≈ 0.991 µM)	0.625 (≈ 0.991 µM)	> 40	2.5 (≈ 3.96 µM)	–	1.25 (≈ 1.98 µM)	–	Tmax [21]: 5 min; concentration at 6 h [22]: 0.62 µg/mL; Cmax [23]: 213 µg/mL; MIC (Mus musculus [17]): 0.41 µg/mL (≈ 0.65 µM); IC50 [24]: 22.9 µg/mL (≈ 36.3 µM)
